Measurements reported in ChEMBL document CHEMBL1134514, “Synthesis of novel gamma-aminobutyric acid (GABA) uptake inhibitors. 5.(1) Preparation and structure-activity studies of tricyclic analogues of known GABA uptake inhibitors” (J Med Chem, 2001).

Columns and labels:
GABA transporter = GABA transporter (Rattus norvegicus, UniProt P31647+P23978+P31646+P48056); experiment: In vitro inhibition of [3H]GABA uptake in rat synaptosomes was determined; type: functional, subcellular, Brain
How it was run: (§1)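 Rat forebrain homogenized in ice-cold 0.32 M sucrose, spun 10 min at 600 g, 4 °C; pellet resuspended in pH 7.4 phosphate/NaCl/glucose buffer. Synaptosomes (0.1 mg protein) preincubated with test substance 8 min at 30 °C, then [3H]-GABA (0.9 nM final) plus unlabeled GABA (0.9 nM final) for 8 min. Filtration on glass fiber, ice-cold saline washes, scintillation counting. IC50 as mean of two determinations.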

[1] = biological target: T1, GABA transporter (Mus musculus) (UniProt P31650+P31651+P31649+P31648); experiment: Ratio for ED50 values for inhibition of rotarod to inhibition of DMCM-induced convulsions in mice; type: functional
How it was run: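 Protective index is the rotarod ED50 divided by the ED50 for inhibiting DMCM (15 mg/kg ip) clonic seizures. Both were measured in mice after ip dosing.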

[2] = biological target: T1, GABA transporter (Mus musculus); experiment: In vivo anticonvulsant effect measured as inhibition of DMCM -induced seizures in mice after ip administration.; type: functional, organism-based
How it was run: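 Female NMRI mice given test drug ip 30 min before DMCM 15 mg/kg ip. Observed for 30 min for clonic seizures and death, N = 5-10 per dose. ED50 in mg/kg.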

[3] = biological target: T1, GABA transporter (Mus musculus); experiment: In vivo anticonvulsant effect measured as rotarod in mice after ip administration; type: functional, organism-based
How it was run: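 Mice pretrained 2 min on rotarod (6 rpm, 3 cm rod), then dosed ip. On testing, a mouse that fell was placed back on the rod. Testing ended at 10 failures or after 2 min. ED50 in mg/kg.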

Rattus norvegicus [4] = species: Rattus norvegicus; experiment: In vitro inhibition of [3H]GABA uptake determined; type: functional; how it was run: as §1
Rattus norvegicus [5] = species: Rattus norvegicus; experiment: In vitro inhibition of [3H]GABA uptake in rat synaptosomes was determined; No activity; type: functional, Brain

Compound	IC50 (GABA transporter) [nM]	IC50 (Rattus norvegicus [4]) [nM]	Protective index [1]	ED50 [2] [mg/kg]	ED50 [3] [mg/kg]	IC50 (Rattus norvegicus [5])
Cl.O=C(O)[C@@H]1CCCN(CCOCCN2c3ccccc3C=Cc3ccccc32)C1	647	–	> 1	30	> 30	–
Cl.O=C(O)[C@@H]1CCCN(CCOCCN(c2ccccc2)c2ccccc2)C1	90	–	1.6	–	–	–
O=C(O)C1CCCN(CCC=C2c3ccccc3CCc3ccccc32)C1 (stereo not drawn)	13600	–	–	> 60	> 60	–
Cl.O=C(O)[C@@H]1CCCN(CCOCCN2c3ccccc3Sc3ccccc32)C1	308	–	1.8	30	54	–
Cl.O=C(O)[C@@H]1CCCN(CCON=C2c3ccccc3CCc3ccccc32)C1	1161	–	> 3.3	30	> 100	–
Cl.O=C(O)[C@@H]1CCCN(CCON=C2c3cc(Cl)ccc3CCc3ccc(Cl)cc32)C1	5509	–	1.1	35	40	–
Cl.O=C(O)[C@H]1CCCN(CCOCCC2c3ccccc3CCc3ccccc32)C1	561	–	> 2.6	23	> 60	–
Cl.O=C(O)[C@@H]1CCCN(CCCOCC=C2c3ccccc3CCc3ccccc32)C1	460	–	> 2.5	60	> 150	–
Cl.O=C(O)[C@@H]1CCCN(CCOCCN2c3cc(Cl)ccc3CCc3ccc(Cl)cc32)C1	68	–	> 2.2	45	> 100	–
Cl.O=C(O)C1CCCN(CCOC(c2ccccc2)c2ccccc2)C1 (stereo not drawn)	1370	–	–	–	–	–
Cl.O=C(O)[C@@H]1CCCN(CCOCCC(c2ccccc2)c2ccccc2)C1	55	–	5.3	–	–	–
Cl.O=C(O)[C@@H]1CCCN(CCOCCN2c3ccccc3CCc3ccc(F)cc32)C1	265	–	–	–	–	–
O=C(O)[C@@H]1CCCN(CCC=C2c3ccccc3-c3ccccc32)C1	2018	–	–	–	–	–
Cl.O=C(O)[C@@H]1CCCN(CCOCCN2c3ccccc3Sc3ccc(C(F)(F)F)cc32)C1	105	–	> 1.6	38	> 60	–
O=C(O)[C@@H]1CCCN(CCOC=C(c2ccccc2)c2ccccc2)C1	–	87	–	–	–	–
Cl.O=C(O)[C@@H]1CCCN(CCOCCN2c3ccccc3Oc3ccccc32)C1	14600	–	–	–	–	–
Cl.O=C(O)[C@@H]1CCCN(CCOCCCN2c3ccccc3CCc3ccccc32)C1	696	–	> 1.2	50	> 60	–
O=C(O)C1CCCN(CCOC2c3ccccc3-c3ccccc32)C1 (stereo not drawn)	–	–	–	–	–	Not Active
O=C(O)C1CCCN(CCOC2c3ccccc3C=Cc3ccccc32)C1 (stereo not drawn)	2500	–	–	–	–	–
Cl.O=C(O)C1=CCCN(CCOCCN2c3ccccc3CCc3ccccc32)C1	644	–	2.9	7.3	21	–
O=C(O)[C@@H]1CCCN(CCOCCN2c3ccc(Br)cc3CCc3cc(Br)ccc32)C1	–	1030	–	–	–	–
Cl.O=C(O)[C@H]1CCCN(CCOC/C=C2\c3ccccc3CCc3ccc(Cl)cc32)C1	2495	–	> 1.2	50	> 60	–

Second part, led by results:

IC50 (GABA transporter) [nM]	IC50 (Rattus norvegicus [4]) [nM]	Compound	Protective index [1]	ED50 [2] [mg/kg]	ED50 [3] [mg/kg]	IC50 (Rattus norvegicus [5])
248	–	Cl.O=C(O)[C@@H]1CCCN(CCOCCN2c3ccc(F)cc3CCc3cc(F)ccc32)C1	–	–	–	–
74	–	Cl.O=C(O)[C@@H]1CCCN(CCOCCN2c3ccccc3CCc3ccc(Cl)cc32)C1	> 2	15	> 30	–
1202	–	Cl.O=C(O)C1=CCCN(CCOCCC2c3ccccc3CCc3ccccc32)C1	–	–	–	–
82	–	Cl.O=C(O)[C@@H]1CCCN(CCON=C(c2ccccc2)c2ccccc2)C1	–	–	–	–
51	–	Cl.O=C(O)CC1CCN(CCOCCN2c3ccccc3CCc3ccccc32)C1 (stereo not drawn)	3.2	31	100	–
184	–	Cl.O=C(O)[C@@H]1CCCN(CCOCCN2c3ccccc3CCc3ccccc32)C1	5.7	15	85	–
770	–	Cl.O=C(O)[C@H]1CCCN(CCOCC=C2c3ccccc3CCc3ccccc32)C1	> 3.3	30	> 100	–
–	2180	O=C(O)[C@@H]1CCCN(CCOC=C2c3ccccc3CCc3ccccc32)C1	–	–	–	–
> 40000	–	Cl.O=C(O)[C@@H]1CCCN(CCOCCn2c3ccccc3c3ccccc32)C1	–	–	–	–
851	–	Cl.O=C(O)[C@@H]1CCCN(CCOCCN2c3ccccc3CCCc3ccccc32)C1	> 1.5	60	–	–
